Laboratory results as given in ChEMBL document CHEMBL4376883, “Discovery and Optimization of Small Molecules Targeting the Protein-Protein Interaction of Heat Shock Protein 90 (Hsp90) and Cell Division Cycle 37 as Orally Active Inhibitors for the Treatment of Colorectal Cancer” (J Med Chem, 2020).

Legend:
[1] = system: L02; experiment: Cytotoxicity against human L02 cells measured after 72 hrs by CCK8 assay; assay type: functional, cell-based; conditions: L02, 72 h
In short: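 Cells grown in RPMI 1640 with 10% FBS at 37 °C, 5% CO2; STR-authenticated and mycoplasma-checked. Seeded at 3000-5000 cells/well and left 24 h. Serial compound dilutions added for 72 h, with matched DMSO as control. Viability read by CCK8 kit using the standard protocol. IC50 values derived from at least three parallel experiments.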

[2] = Stability of the compound in human plasma assessed as parent compound remaining at 1 uM measured after 10 mins by LC-MS/MS analysis; assay type: ADME, cell-free; conditions: read-out: Stability
In short: (§1)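 Compound diluted from 10 mM DMSO stock to 1 μM in mouse or human plasma and held at 37 °C in a water bath. Reactions were stopped with acetonitrile at 0, 10, 30, 60 and 90 min. Parent compound was quantified by LC-MS/MS as % remaining.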

[3] = Distribution coefficient, log D of the compound at pH 7.4 by potentiometric titration method; assay type: physicochemical; conditions: octanol/water
In short: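 log D at pH 7.4 measured by potentiometric titration on a Gemini Profiler.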

[4] = Clearance in mouse liver microsomes at 10 uM preincubated for 5 mins followed by NADPH addition by LC-MS/MS analysis; assay type: ADME, Microsome; conditions: read-out: CLH
In short: (§2)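 Compound at 10 µM preincubated 5 min at 37 °C with human or mouse liver microsomes (0.5 mg/mL) in 100 mM phosphate, pH 7.4. Reaction started with 1 mM NADPH, stopped with cold acetonitrile, centrifuged and analysed by LC-MS/MS.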

[5] = Stability of the compound in human plasma assessed as parent compound remaining at 1 uM measured after 60 mins by LC-MS/MS analysis; assay type: ADME, cell-free; conditions: read-out: Stability; in short: as §1
[6] = system: HCT-116; experiment: Effect on HSP90 expression in human HCT116 cells at 10 uM measured up to 48 hrs by Western blot analysis; assay type: cell-based; conditions: hct-116, 48 h
In short: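 HCT116 cells treated with 0, 1, 5 or 10 µM for 24 h, or with 10 µM for 0, 4, 12, 24 or 48 h. Lysates separated by SDS-PAGE and blotted. Membranes blocked in 5% milk, primary antibodies overnight at 4 °C, HRP secondaries, chemiluminescent detection.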

[7] = Stability of the compound in mouse plasma assessed as parent compound remaining at 1 uM measured after 90 mins by LC-MS/MS analysis; assay type: ADME, cell-free; conditions: read-out: Stability; in short: as §1
[8] = Stability of the compound in human plasma assessed as parent compound remaining at 1 uM measured after 90 mins by LC-MS/MS analysis; assay type: ADME, cell-free; conditions: read-out: Stability; in short: as §1
[9] = Stability of the compound in human plasma assessed as parent compound remaining at 1 uM measured after 30 mins by LC-MS/MS analysis; assay type: ADME, cell-free; conditions: read-out: Stability; in short: as §1
[10] = Half life in human liver microsomes at 10 uM preincubated for 5 mins followed by NADPH addition by LC-MS/MS analysis; assay type: ADME, Microsome; in short: as §2
[11] = Cmax in plasma of human HCT116 cells xenografted BALB/c mouse at 80 mg/kg, po administered as single dose by LC-MS/MS analysis; assay type: ADME, organism-based; parameters: dose 80 mg/kg, route oral
In short: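 Tumour-bearing mice (n = 6 per group) given one oral dose of 80 mg/kg. Blood and tumour collected into heparinized tubes at 0, 0.25, 0.5, 1, 2, 4, 8, 12 and 24 h. Plasma obtained by centrifugation at 3000 rpm for 10 min. Samples stored at -80 °C and quantified by LC-MS/MS.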

**Q.** With `Cc1cc(C)c(S(=O)(=O)N(CC(=O)O)c2ccc(Nc3ccnc(N4CCNCC4)n3)cc2)c(C)c1` as the compound, how does the IC50 [1] read?
**A.** > 50 µM

**Q.** And the remaining at 10 min, 1 µM [2]?
**A.** 98%

**Q.** What about the logD [3] of the same compound?
**A.** 1.93

**Q.** And the microsomal CLint at 10 µM [4]?
**A.** 10.3 µL/min/mg

**Q.** And the remaining at 1 h, 1 µM [5]?
**A.** 102%

**Q.** And the Activity [6]?
**A.** Non-Toxic

**Q.** And the remaining at 1.5 h, 1 µM [7]?
**A.** 105%

**Q.** And the remaining at 1.5 h, 1 µM [8]?
**A.** 103%

**Q.** What about the remaining at 0.5 h, 1 µM [9] of the same compound?
**A.** 104%

**Q.** And the half-life at 10 µM [10]?
**A.** 2.08 h

**Q.** What about the Cmax [11] of the same compound?
**A.** 308 µg/mL
